Reference: PMC7781011 (Journal of Inflammation Research, 2020)
Like-named read-outs stand apart in the source and are kept apart here.

Assays:
human COX-2 = molecular target: T1, human COX-2 (Homo sapiens, UniProt P35354); test: Cell-free fluorometric COX-2 assay; format: biochemical; conditions: up to the tested range of 1 mM
T1 sequence (P35354 18-604): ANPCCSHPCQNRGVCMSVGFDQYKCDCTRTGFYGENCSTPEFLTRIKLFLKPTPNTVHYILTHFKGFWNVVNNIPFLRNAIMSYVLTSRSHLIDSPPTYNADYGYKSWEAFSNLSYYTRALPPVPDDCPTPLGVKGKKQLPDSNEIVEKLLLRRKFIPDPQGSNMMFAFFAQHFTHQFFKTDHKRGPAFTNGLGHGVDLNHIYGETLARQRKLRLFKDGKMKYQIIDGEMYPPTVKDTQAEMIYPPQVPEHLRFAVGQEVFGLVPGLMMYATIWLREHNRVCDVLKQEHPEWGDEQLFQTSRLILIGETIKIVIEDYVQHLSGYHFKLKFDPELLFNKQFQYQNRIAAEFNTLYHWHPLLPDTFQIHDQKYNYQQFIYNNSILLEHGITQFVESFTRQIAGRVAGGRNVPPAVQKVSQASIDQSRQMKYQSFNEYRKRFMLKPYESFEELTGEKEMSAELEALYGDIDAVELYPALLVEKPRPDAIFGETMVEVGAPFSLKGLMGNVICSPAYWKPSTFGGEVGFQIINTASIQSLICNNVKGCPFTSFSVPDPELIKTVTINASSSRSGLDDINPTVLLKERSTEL

human 5-LOX [1] = molecular target: T2, human 5-LOX (Homo sapiens, UniProt P09917); test: Circular dichroism, change in secondary structure; conditions: CD
T2 sequence (P09917 1-674): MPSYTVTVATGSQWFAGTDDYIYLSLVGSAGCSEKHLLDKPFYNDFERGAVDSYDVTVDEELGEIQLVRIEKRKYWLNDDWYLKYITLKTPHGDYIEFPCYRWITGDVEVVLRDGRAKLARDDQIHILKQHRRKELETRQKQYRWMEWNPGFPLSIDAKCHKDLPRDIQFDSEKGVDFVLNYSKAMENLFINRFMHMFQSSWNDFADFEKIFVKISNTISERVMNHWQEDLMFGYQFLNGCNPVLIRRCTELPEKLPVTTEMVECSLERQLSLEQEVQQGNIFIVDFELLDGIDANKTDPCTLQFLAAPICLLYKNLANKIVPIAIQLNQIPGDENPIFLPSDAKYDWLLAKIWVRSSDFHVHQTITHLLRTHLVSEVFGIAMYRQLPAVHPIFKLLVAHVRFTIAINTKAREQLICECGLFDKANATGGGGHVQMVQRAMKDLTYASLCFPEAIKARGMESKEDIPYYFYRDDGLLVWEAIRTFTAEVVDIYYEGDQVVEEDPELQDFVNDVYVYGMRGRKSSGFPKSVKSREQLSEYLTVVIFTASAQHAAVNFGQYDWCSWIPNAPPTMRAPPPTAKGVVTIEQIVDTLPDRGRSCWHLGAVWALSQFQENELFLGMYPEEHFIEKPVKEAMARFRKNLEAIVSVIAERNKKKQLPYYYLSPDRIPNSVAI
Summary of the method: (§1)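 Native and compound-treated (0.1–10 µM) enzymes in PBS pH 7.4 at final protein 200 µM. CD spectra corrected by subtracting buffer blanks. Percent change in secondary structure (α-helix, β-sheet) calculated with the CAPITO analysis server.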

human 5-LOX [2] = molecular target: T2, human 5-LOX; test: Binding assay using isothermal titration calorimetry
Summary of the method: (§2)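 Serial injections of test compound (up to 1 mM) into enzyme-containing cell at 1 mM protein, both dissolved in PBS and degassed before use. Titration continued until heat signal approached zero at saturation. Isotherm fitted to obtain dissociation constant KD.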

[3] = In vitro metabolic stability in activated liver S9 fraction; format: in vitro ADME; conditions: mouse liver S9 fraction activated with NADPH, UDPGA, GSH, PAPS; 500 µM
Summary of the method: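 Mouse or rat liver S9 fraction isolated and activated with NADPH, UDPGA, GSH and PAPS before compound addition. Samples taken at 0, 15, 30, 45 and 60 min. Compound extracted with acetonitrile and quantified by reversed-phase HPLC with PDA detection. Percent remaining calculated from peak areas at 0 and 60 min.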

human COX-1 [4] = molecular target: T3, human COX-1 (Homo sapiens, UniProt P23219); test: Circular dichroism, change in secondary structure; conditions: CD, Human COX-1, LFA-9 10 µM
T3 sequence (P23219 24-599): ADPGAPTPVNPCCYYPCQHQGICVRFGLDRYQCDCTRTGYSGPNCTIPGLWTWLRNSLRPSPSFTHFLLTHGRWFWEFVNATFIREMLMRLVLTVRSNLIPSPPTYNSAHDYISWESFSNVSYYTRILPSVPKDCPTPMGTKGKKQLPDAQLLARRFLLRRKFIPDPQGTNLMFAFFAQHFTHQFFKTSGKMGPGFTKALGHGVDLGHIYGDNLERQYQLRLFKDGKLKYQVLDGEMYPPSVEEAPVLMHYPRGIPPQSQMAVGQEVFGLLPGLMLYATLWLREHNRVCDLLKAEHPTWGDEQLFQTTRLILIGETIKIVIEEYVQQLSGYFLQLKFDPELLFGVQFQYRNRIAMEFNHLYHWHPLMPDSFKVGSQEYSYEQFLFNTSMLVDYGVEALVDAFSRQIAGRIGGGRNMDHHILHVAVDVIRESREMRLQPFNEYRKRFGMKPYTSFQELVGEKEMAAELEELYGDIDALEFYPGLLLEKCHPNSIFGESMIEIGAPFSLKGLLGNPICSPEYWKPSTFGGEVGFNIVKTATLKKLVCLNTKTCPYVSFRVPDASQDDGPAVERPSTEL
Summary of the method: as §1

[5] = tested on: CD68-positive inflammatory cell infiltration and TNF-α expression in paw tissue; test: Immunofluorescence and immunoblot analysis of carrageenan-injected paw tissue; format: in vivo; conditions: rat, 400 ppm, compared to the untreated control
Summary of the method: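 Paw tissue: 4-µm FFPE sections, citrate pH 6.0 epitope retrieval (99°C, 30 min). Blocked with serum/BSA 40 min. Alexa700-CD68 (1:50) and TNF-α (1:100) overnight at 4°C, Alexa488 secondary for TNF-α. Confocal imaging, stained cells counted by image analysis. Immunoblot: 20 µg protein, 12% SDS-PAGE, PVDF. CD68 and TNF-α (1:100), HRP secondary, ECL, β-actin loading control.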

[6] = tested on: normal colonocytes of rats; test: MTT assay; format: cell-based, rat; conditions: 0.1–100 µM, 24 hours
Summary of the method: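 Normal rat colonocytes exposed 24 h to compound (0.1–100 µM), then MTT reagent for 2 h at 37°C. Formazan dissolved in DMSO, absorbance read at 570 nm with 620 nm reference. Three independent experiments, expressed as percent viability.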

human COX-1 [7] = molecular target: T3, human COX-1; test: Binding assay using isothermal titration calorimetry
Summary of the method: as §2

SMILES: CC1(C)Cc2c(-c3ccccc3)c(-c3ccc(Cl)cc3)c(CC(=O)NCC(=O)O)n2C1 [LFA-9, 2-[[2-[2-(4-chlorophenyl)-6,6-dimethyl-1-phenyl-5,7-dihydropyrrolizin-3-yl]acetyl]amino]acetic acid]
- inhibition of COX-2 activity (human COX-2): did not show inhibition
- unfolding of α-helix of 5-LOX (human 5-LOX [1]; 5-LOX, LFA-9 at 0.1 µM): 8.7%
- unfolding of β-sheets of 5-LOX (human 5-LOX [1]; 5-LOX, LFA-9 at 0.1 µM): 1%
- Change in Secondary Structure: unfolding in α-helix (human 5-LOX [1]; Human 5-LOX, LFA-9 0.12 µM): 8.7%
- Change in Secondary Structure: unfolding in β-sheets (human 5-LOX [1]; Human 5-LOX, LFA-9 0.12 µM): 1%
- Kd (human 5-LOX [2]): 18 µM
- Kd (human 5-LOX [2]; read-out: KD (KD2), ITC, Human 5-LOX, sequential binding sites, second site): 210 µM
- LFA-9 remaining after 60-minutes incubation [3]: 96.1%
- Change in Secondary Structure (human COX-1 [4]): No change in secondary structure
- CD68-positive inflammatory cell infiltration in paw tissue [5]: significantly decreased
- expression of TNF-α in paw tissue [5]: significantly decreased
- cytotoxicity to normal rat colonic epithelial cells [6]: no cytotoxicity
- Kd (human COX-1 [7]): > 1 mM
